# System: Rattus norvegicus
# Assay: Antiallergic activity in iv dosed Sprague-Dawley rat assessed as inhibition of egg albumin-induced passive cutaneous anaphylaxis after 15 to 25 mins relative to disodium cromoglycate
# Format: functional
# How it was run: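 Reaginic antiserum from rats immunized with 1.25 mg egg albumin sc plus H. pertussis vaccine ip, bled 11 days later. Recipient rats sensitized intradermally with two antiserum dilutions in 0.1 mL saline. Challenged 24 h later iv with 1.0 mL buffered saline (pH 7.2) holding 1.0 mg albumin, 0.5% Evans blue and test compound. Usually three doses (fivefold increments), ≥5 rats per group.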
row,Structure (SMILES),fold change (FC)
1,CCCCOc1cc([S+](C)[O-])cc2c(=O)c3cc(C(=O)O)ccc3oc12 (stereo not given),260

# System: Rattus norvegicus
# Assay: Antiallergic activity in iv dosed Sprague-Dawley rat assessed as inhibition of egg albumin-induced passive cutaneous anaphylaxis after 15 to 25 mins relative to disodium cromoglycate
row,Structure (SMILES),RPCA relative potency
1,O=C(O)c1ccc2oc3ccc(C(=O)C4CCCC4)cc3c(=O)c2c1,2
2,Cc1cc(C)c2oc3ccc(C(=O)O)cc3c(=O)c2c1,1
3,CSc1ccc2oc3ccc(C(=O)O)cc3c(=O)c2c1,5
4,CCOc1cc([S+](C)[O-])cc2c(=O)c3cc(C(=O)O)ccc3oc12 (stereo not given),80
5,COc1cc2oc3ccc(C(=O)O)cc3c(=O)c2cc1OC,2
6,COc1cc(OC)c2c(=O)c3cc(C(=O)O)ccc3oc2c1,0.1
7,O=C(O)c1ccc2oc3ccc(C(=O)C4CC4)cc3c(=O)c2c1,3
8,CC(C)C(=O)c1ccc2oc3ccc(C(=O)O)cc3c(=O)c2c1,3
9,CC(C)CCOc1cc([S+](C)[O-])cc2c(=O)c3cc(C(=O)O)ccc3oc12 (stereo not given),100
10,Cc1cc2oc3ccc(C(=O)O)cc3c(=O)c2cc1C,0.2
11,CC(C)Sc1ccc2oc3ccc(C(=O)O)cc3c(=O)c2c1,2
12,CCCCCCCCOc1cc([S+](C)[O-])cc2c(=O)c3cc(C(=O)O)ccc3oc12 (stereo not given),35
13,Cc1ccc2oc3ccc(C(=O)O)cc3c(=O)c2c1C,0.2
14,CS(=O)(=O)c1ccc2oc3ccc(C(=O)O)cc3c(=O)c2c1,7
15,CCCCCOc1cc([S+](C)[O-])cc2c(=O)c3cc(C(=O)O)ccc3oc12 (stereo not given),90
16,C[S+]([O-])c1cc(OC2CCCC2)c2oc3ccc(C(=O)O)cc3c(=O)c2c1 (stereo not given),100
17,CCC(=O)c1ccc2oc3ccc(C(=O)O)cc3c(=O)c2c1,2
18,CC(=O)c1ccc2oc3ccc(C(=O)O)cc3c(=O)c2c1,6
19,C[S+]([O-])c1ccc2oc3ccc(C(=O)O)cc3c(=O)c2c1 (stereo not given) [TIXANOX],25
20,CC(C)[S+]([O-])c1ccc2oc3ccc(C(=O)O)cc3c(=O)c2c1 (stereo not given),4
21,CC(C)Oc1cc([S+](C)[O-])cc2c(=O)c3cc(C(=O)O)ccc3oc12 (stereo not given),190
22,CCCOc1cc([S+](C)[O-])cc2c(=O)c3cc(C(=O)O)ccc3oc12 (stereo not given),50
23,COc1cc(OC)c2oc3ccc(C(=O)O)cc3c(=O)c2c1,6
24,CCCCOc1cc([S+](C)[O-])cc2c(=O)c3cc(C(=O)O)ccc3oc12 (stereo not given),260

# From ChEMBL document CHEMBL3244024, “Synthesis and antiallergic activity of some mono- and disubstituted xanthone-2-carboxylic acids” (1978)
